Assay results taken from ChEMBL document CHEMBL2150978, “Phosphorodiamidates as a promising new phosphate prodrug motif for antiviral drug discovery: application to anti-HCV agents” (J Med Chem, 2011).

What was measured:
[1] = tested on: Hepatitis C virus; assay: Antiviral activity against Hepatitis C virus subtype 1b Con1 infected in human Huh7 cells assessed as inhibition of HCV replicon-encoded Renilla luciferase reporter activity after 72 hrs by HCV replicon assay; assay type: functional, organism-based, Hepacivirus hominis; settings: Con1, Huh-7, 72 h
Procedure, shortened: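 Huh7 cells stably carrying a bicistronic subgenomic genotype 1b (Con1) replicon with Renilla luciferase reporter, seeded at 2 × 10⁴ cells/well the day before. Four-fold serial dilutions in growth medium, no-drug controls on each plate; 3 days at 37 °C, 5% CO₂. Luciferase reagent 20 min, then luminescence (RLU) read; EC₅₀ derived.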

[2] = Cytotoxicity against human HuH7 cells after 3 days; assay type: cell-based, Huh-7
Procedure, shortened: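 Huh7 replicon cells seeded at 2 × 10⁴ per well one day before dosing. Four-fold serial dilutions in growth medium, no-drug controls on each plate. Incubated 3 days at 37 °C, 5% CO₂. Viability read by CellTiter-Glo luminescence after 20 min with reagent.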

[3] = tested on: Liver; assay: Cmax in Sprague-Dawley rat liver assessed as 2'-C-methyl guanosine triphosphate level at 10 mg/kg, po up to 24 hrs by LC-MS/Ms analysis; assay type: ADME, organism-based; set-up: dose 10 mg/kg, route oral; settings: in vivo
Procedure, shortened: (§1)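 Male Sprague-Dawley rats dosed orally by gavage at 10 mg/kg in 95% Capmul MCM/5% Tween 80. Livers collected terminally at eight time points up to 24 h and snap-frozen in liquid nitrogen. Liver 2′-C-methylguanosine triphosphate quantified by LC-MS/MS, linear over 100−4000 ng per gram of tissue (r² ≥ 0.99, ≥85% accuracy, ≤2% CV).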

[4] = tested on: Liver; assay: Clast in Sprague-Dawley rat liver assessed as 2'-C-methyl guanosine triphosphate level at 10 mg/kg, po up to 24 hrs by LC-MS/Ms analysis; assay type: ADME, organism-based; set-up: dose 10 mg/kg, route oral; settings: in vivo; procedure, shortened: as §1
[5] = tested on: Liver; assay: Tmax in Sprague-Dawley rat liver assessed as 2'-C-methyl guanosine triphosphate level at 10 mg/kg, po up to 24 hrs by LC-MS/Ms analysis; assay type: ADME, organism-based; set-up: dose 10 mg/kg, route oral; settings: in vivo; procedure, shortened: as §1
[6] = tested on: Liver; assay: AUC (0 to t) in Sprague-Dawley rat liver assessed as 2'-C-methyl guanosine triphosphate level at 10 mg/kg, po up to 24 hrs by LC-MS/Ms analysis; assay type: ADME, organism-based; set-up: dose 10 mg/kg, route oral; settings: in vivo; procedure, shortened: as §1
[7] = Selectivity index, ratio of CC50 for human HuH7 cells to EC50 for Hepatitis C virus subtype 1b Con1; assay type: toxicity, cell-based, Huh-7; settings: read-out: Ratio CC50/EC50
Procedure, shortened: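 Huh7 cells carrying a stable bicistronic subgenomic genotype 1b (Con1) HCV replicon with Renilla luciferase reporter, 2 × 10⁴ cells per well. Four-fold serial dilutions, 3 days at 37 °C, 5% CO₂. Replicon inhibition read by luciferase luminescence (RLU) and cytotoxicity by CellTiter-Glo in the same cell line. SI taken as CC50/EC50.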

[8] = Stability in phosphate buffer at pH 7 after 14 hrs by [31P] NMR spectroscopy; assay type: physicochemical; settings: pH 7, 14 h
[9] = Stability in phosphate buffer assessed as compound decomposition by HPLC; assay type: physicochemical
[10] = Stability in citric acid-HCl buffer at pH 2 incubated for 14 hrs at 37 or 47 degC by [31P] NMR spectroscopy; assay type: physicochemical; settings: pH 2, 14 h
Procedure, shortened: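 Compound in citric acid−HCl buffer pH 2, held at 37 or 47 °C and monitored by ³¹P NMR over 14 h.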

[11] = Stability of the compound in triethylammonium bicarbonate buffer assessed as compound decomposition at pH 8.5 incubated at 37 degC by [31P] NMR spectroscopy; assay type: physicochemical
Procedure, shortened: (§2)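 Base stability tested at pH 8.5 and at pH 11, both at 37 °C, followed by ³¹P NMR, with pH 11 samples followed to 17 h. Half-life estimated assuming first-order decay.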

[12] = Stability of the compound in triethylammonium bicarbonate buffer assessed as compound decomposition at pH 11 incubated at 37 degC by [31P] NMR spectroscopy; assay type: physicochemical; procedure, shortened: as §2
[13] = tested on: Serum; assay: Stability in human serum incubated for 12 hrs by [31P] NMR spectroscopy; assay type: ADME, cell-free
[14] = Drug metabolism in acetone-d6 and TRIZMA buffer at pH 7.4 assessed as (S)-2-((((2R,3R,4R,5R)-5-(2-amino-6-methoxy-9H-purin-9-yl)-3,4-dihydroxy-4-methyltetrahydrofuran-2-yl)methoxy)oxidophosphorylamino)propanoate level at 6.95 ppm at pH 7.4 after 1 hr by 31P NMR in presence of carboxypeptidase Y; assay type: physicochemical; settings: pH 7.4, 1 h
Procedure, shortened: (§3)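 Compound (about 5 mg) in 200 μL acetone-d₆ plus 400 μL Trizma buffer pH 7.4. Baseline ³¹P NMR recorded, then 0.3−0.5 mg carboxypeptidase Y in 200 μL Trizma pH 7.4 added. Processing followed by ³¹P NMR kinetics. A buffer phosphate impurity peak stays constant throughout.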

[15] = Drug metabolism in acetone-d6 and TRIZMA buffer at pH 7.4 assessed as (S)-2-((((2R,3R,4R,5R)-5-(2-amino-6-methoxy-9H-purin-9-yl)-3,4-dihydroxy-4-methyltetrahydrofuran-2-yl)methoxy)oxidophosphorylamino)propanoate level at 6.94 ppm at pH 7.4 after 1 hr by 31P NMR in presence of carboxypeptidase Y; assay type: physicochemical; settings: pH 7.4, 1 h; procedure, shortened: as §3
[16] = Stability of the compound in triethylammonium bicarbonate buffer assessed as compound decomposition at pH 11 incubated for 17 hrs at 37 degC by [31P] NMR spectroscopy; assay type: physicochemical; settings: pH 11, 17 h; procedure, shortened: as §2

Row | SMILES | EC50 [1] | EC90 [1] | CC50 at 72 h [2] | Cmax [3] | Clast [4] | Tmax [5] | AUCt [6] | selectivity ratio [7] | Stability [8] | Stability [9] | Stability [10] | Stability [11] | Stability [12] | Stability [13] | Drug metabolism [14] | Drug metabolism [15] | Stability [16]
1 | COc1nc(N)nc2c1ncn2[C@@H]1O[C@H](COP(=O)(N[C@H](C(=O)OCc2ccccc2)C(C)C)N[C@H](C(=O)OCc2ccccc2)C(C)C)[C@@H](O)[C@@]1(C)O (mixture of isomers) | 120 nM | 660 nM | 49000 nM | 359.5 ng/g | 73.6 ng/g | 4 h | 4478 ng·h/g |  |  |  |  |  |  |  |  |  | 
2 | COc1nc(N)nc2c1ncn2[C@@H]1O[C@H](COP(=O)(N[C@H](C)C(=O)OCC(C)(C)C)N[C@H](C)C(=O)OCC(C)(C)C)[C@@H](O)[C@@]1(C)O (mixture of isomers) | 110 nM | 500 nM | > 100000 nM | 598.3 ng/g | 441.7 ng/g | 8 h | 11608 ng·h/g |  |  |  |  |  |  |  |  |  | 
3 | CCCCOC(=O)[C@H](C)NP(=O)(N[C@@H](C)C(=O)OCCCC)OC[C@H]1O[C@@H](n2cnc3c(OC)nc(N)nc32)[C@](C)(O)[C@@H]1O (mixture of isomers) | 70 nM | 230 nM | > 100000 nM | 1553.3 ng/g | 719.7 ng/g | 8 h | 27671 ng·h/g |  |  |  |  |  |  |  |  |  | 
4 | COc1nc(N)nc2c1ncn2[C@@H]1O[C@H](COP(=O)(N[C@@H](C)C(=O)OCC(C)(C)C)N[C@@H](C)C(=O)OCC(C)(C)C)[C@@H](O)[C@@]1(C)O (mixture of isomers) | 60 nM | 200 nM | > 100000 nM | 1580 ng/g | 800 ng/g | 8 h | 25147 ng·h/g | > 1600 | Stable | Stable | Stable | Stable | Stable | Stable | Active | Active | Stable
5 | CCCCCOC(=O)[C@H](C)NP(=O)(N[C@@H](C)C(=O)OCCCCC)OC[C@H]1O[C@@H](n2cnc3c(OC)nc(N)nc32)[C@](C)(O)[C@@H]1O (mixture of isomers) | 30 nM | 110 nM | 65000 nM | 1042.3 ng/g | 506 ng/g | 8 h | 18600 ng·h/g |  |  |  |  |  |  |  |  |  | 
6 | COc1nc(N)nc2c1ncn2[C@@H]1O[C@H](COP(=O)(N[C@@H](C)C(=O)OC2Cc3ccccc3C2)N[C@@H](C)C(=O)OC2Cc3ccccc3C2)[C@@H](O)[C@@]1(C)O (mixture of isomers) | 580 nM | 1300 nM | 70000 nM | 632 ng/g | 632 ng/g | 24 h | 10642 ng·h/g |  |  |  |  |  |  |  |  |  | 
7 | CC[C@H](C)[C@H](NP(=O)(N[C@H](C(=O)OC1CCCCC1)[C@@H](C)CC)OC[C@H]1O[C@@H](n2cnc3c(OC)nc(N)nc32)[C@](C)(O)[C@@H]1O)C(=O)OC1CCCCC1 (mixture of isomers) | 4000 nM | 7100 nM | 14000 nM |  |  |  |  | 4 |  |  |  |  |  |  |  |  | 
8 | COc1nc(N)nc2c1ncn2[C@@H]1O[C@H](COP(=O)(N[C@@H](C)C(=O)OC2CCCC2)N[C@@H](C)C(=O)OC2CCCC2)[C@@H](O)[C@@]1(C)O (mixture of isomers) | 60 nM | 220 nM | > 100000 nM | 1523.3 ng/g | 610 ng/g | 8 h | 24546 ng·h/g |  |  |  |  |  |  |  |  |  | 
9 | COc1nc(N)nc2c1ncn2[C@@H]1O[C@H](COP(=O)(N[C@@H](C)C(=O)OCC(C)(C)C)Oc2cccc3ccccc23)[C@@H](O)[C@@]1(C)O (some centres undefined) [BMS-986094] |  |  |  | 1446.7 ng/g | 983.3 ng/g | 8 h | 24557 ng·h/g |  |  |  |  |  |  |  |  |  | 
10 | CCC(C)OC(=O)[C@H](C)NP(=O)(N[C@@H](C)C(=O)OC(C)CC)OC[C@H]1O[C@@H](n2cnc3c(OC)nc(N)nc32)[C@](C)(O)[C@@H]1O (mixture of isomers) | 150 nM | 530 nM | > 100000 nM | 907.7 ng/g | 538.7 ng/g | 8 h | 16252 ng·h/g |  |  |  |  |  |  |  |  |  | 
